From ChEMBL document CHEMBL2311256, “Design and synthesis of biaryl aryl stilbenes/ethylenes as antimicrotubule agents” (Eur J Med Chem, 2013) come the findings set out here.

Each structure is given as a SMILES string. pIC50: −log10 of the molar value. Calls of active or inactive are those of the source. The calls are words filed in the database; no cut-off is given here.

By pIC50 is commonly meant −log10 of the IC50, conventionally taken in molar units. A higher pIC50 goes with a low IC50. For orientation: inhibition means the change of the read-out against control, counted positive when it falls.

Experiment [1] has as its system HeLa. Nature of the experiment: Induction of cyclin B1 expression in human HeLa cells at 10 uM after 24 hrs by immunoblotting. The class given is functional, cell-based. Put shortly:
(§1)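 HeLa seeded at 1 × 10^5 cells/well and treated 24 h. Cells washed with PBS, lysed in 1X SDS sample buffer, run on SDS-PAGE and transferred to nitrocellulose. Blots probed with anti-cyclin B1 (1:1500) and HRP goat anti-rabbit secondary (1:5000), detected by enhanced chemiluminescence.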

The test system of a further experiment is A549. Nature of the experiment: Cytotoxicity against human A549 cells after 48 hrs by MTT assay. The settings on record: A549, 48 h. The experiment is classed as functional, cell-based. The method in brief: (§2)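 Cells given 24 h settling, then 48 h continuous exposure to 1, 10, 100 and 1000 µM in triplicate wells. A549, SK-N-SH and HeLa grown in DMEM with 10% FBS; DU145 in MEM with non-essential amino acids, 1 mM pyruvate, insulin and 10% FBS; all at 37 °C, 5% CO2. Read-out was MTT (60 min, 37 °C), DMSO elution, 560 nm. IC50 = 50% absorbance reduction versus control, mean ± SD of three experiments.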
(In general: Tetrazolium assays rely on reduction of a dye to a coloured formazan, in cell work by metabolically active cells.)

Experiment [2] relates to HeLa. Nature of the experiment: Cytotoxicity against human HeLa cells after 48 hrs by MTT assay. The class given is functional, cell-based. The method in brief:
as §2

A short description of experiment [3]: Inhibition of bovine brain tubulin polymerization by fluorescence assay. The arrangement: species or system Bos taurus.
A further experiment is filed under the species Bos taurus. Nature of the experiment: Inhibition of bovine brain tubulin polymerization at 5 uM by fluorescence assay.
In experiment [4] the test system is HeLa. Nature of the experiment: Antimitotic activity in human HeLa cells assessed as accumulation at G2/M phase at 10 uM after 24 hrs by flow cytometry analysis (reference value: 19.4%). The experiment is classed as functional. The method in brief: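 Cells treated 24 h at 10 µM, trypsin-EDTA harvested, fixed in ice-cold 70% ethanol at 4 °C for 30 min, then stained 30 min in propidium iodide (0.2 mg) plus RNase A (2 mg) per 1 mL. DNA content of 20,000 events measured by flow cytometry, and the percentage of cells in G2/M quantified against untreated and DMSO controls.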
(A flow cytometer gives signals particle by particle.)

For experiment [5], the target named is T1, Tubulin (Homo sapiens) (UniProt P68371+Q9H4B7+P0DPH7+P68366+Q13509+Q71U36+P04350+Q3ZCM7+P07437+P68363+Q9BQE3+Q6PEY2+Q13885+Q9BVA1+Q9BUF5). Nature of the experiment: Inhibition of tubulin polymerization in human HeLa cells assessed as tubulin cytoskeleton at 10 uM after 24 hrs by immunohistochemistry analysis. The experiment is classed as cell-based. Put shortly:
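HeLa on coverslips treated 24 h at 10 µM, then fixed in 3.5% formaldehyde/PBS for 10 min and permeabilized with 0.5% Triton X-100/0.05% Tween-20. Blocked in 2% BSA, stained with anti-tubulin (1:200, 4 h, RT) and FITC anti-mouse secondary (1:500, 1 h), DAPI counterstain. Imaged by fluorescence microscopy; five fields of view.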

The test system of another experiment is DU-145. Description: Cytotoxicity against human DU145 cells after 48 hrs by MTT assay. The experiment is classed as functional, cell-based. Particulars: DU-145, 48 h. Put shortly:
as §2

Experiment [6] deals with T1, Tubulin (Homo sapiens). Description: Inhibition of tubulin polymerization in human HeLa cells assessed as tubulin soluble fraction at 10 uM after 24 hrs by immunohistochemistry analysis. The class given is cell-based.
For the next experiment, the system named is SK-N-SH. Description: Cytotoxicity against human SK-N-SH cells after 48 hrs by MTT assay. The experiment is classed as functional, cell-based. Put shortly:
as §2

For experiment [7], the target named is T1, Tubulin (Homo sapiens). Particulars: HeLa, 1 uM.
The test system of experiment [8] is HeLa. Nature of the experiment: Induction of cyclin B1 expression in human HeLa cells at 1 uM after 24 hrs by immunoblotting. The class given is functional, cell-based. The method in brief:
as §1

In experiment [9] the target is T1, Tubulin (Homo sapiens). Description: Inhibition of tubulin polymerization in human HeLa cells assessed as tubulin polymerized fraction at 1 uM after 24 hrs by immunohistochemistry analysis. The class given is cell-based.

Consider `COc1ccc(/C=C/c2cc(OC)c(OC)c(OC)c2-c2ccc3c(c2)OCO3)cc1`, for which, in the experiment on HeLa [1], the result was Active. The negative-log IC50 (pIC50) in the experiment with A549 is 5.20; in the experiment on HeLa [2], 5.06; in [3] it was 5.17; in the experiment on DU-145, 5.14; in the experiment with SK-N-SH, 5.10. Also, in the experiment filed under Bos taurus, the inhibition was 62%. The Activity in the experiment on HeLa [4] is 73.02%. In addition, the inhibition result at Tubulin (Homo sapiens) [5] and on Tubulin (Homo sapiens) [6] was “Active” each time.

Turning to `C=C(c1ccc(OC)cc1)c1cc(OC)c(OC)c(OC)c1-c1ccc(OC)cc1`, the pIC50 in the experiment with A549 is 4.85; in the experiment with HeLa [2], 4.14; in the experiment with DU-145 it was 4.43; with SK-N-SH it was 4.12. The compound further displayed an inhibition in the experiment filed under Bos taurus of 40%.

With `COc1ccc(/C=C/c2cc(OC)c(OC)c(OC)c2-c2ccc(F)c(F)c2)cc1`, the outcome in the experiment on HeLa [1] was Active. Also, the pIC50 is 5.12 in the experiment with A549; 5.04 with HeLa [2]; 5.04 in experiment [3]; 5.12 with DU-145; 5.16 in the experiment with SK-N-SH. The compound also gave an inhibition in the experiment listed under Bos taurus of 55%. Also, in the experiment on HeLa [4], the Activity is given as 71.16%. For the same compound, on Tubulin (Homo sapiens) [5], the inhibition result is “Active”.

For `COc1ccc(/C=C/c2cc(OC)c(OC)c(OC)c2-c2ccc(C(C)(C)C)cc2)cc1`, the pIC50 in the experiment with A549 is 4.49; in the experiment on HeLa [2] it was 4.55; with DU-145, 4.35; with SK-N-SH, 4.52. This compound yielded an inhibition in the experiment listed under Bos taurus of 33%.

`COc1ccc(/C=C/c2cc(OC)c(OC)c(OC)c2-c2ccc(OC)cc2)cc1`: the pIC50 was 4.46 in the experiment on A549, 4.72 in the experiment with HeLa [2], 4.47 with DU-145 and 4.44 in the experiment with SK-N-SH. Besides, the inhibition in the experiment filed under Bos taurus was 20%.

For the compound `C=C(c1ccc(OC)cc1)c1cc(OC)c(OC)c(OC)c1-c1ccc(C(C)(C)C)cc1`, the pIC50 in the experiment with A549 is 4.57; in the experiment with HeLa [2] it was 4.41; in the experiment on DU-145, 4.41; with SK-N-SH, 4.62. The compound also registered an inhibition in the experiment filed under Bos taurus of 23%.

As for `COC(=O)Nc1nc2cc(C(=O)c3cccs3)ccc2[nH]1`, the inhibition entry at Tubulin (Homo sapiens) [7] was “Active”.

Regarding `COc1cc(/C=C/c2ccccc2)c(-c2ccccc2)c(OC)c1OC`, the pIC50 in the experiment with A549 is 4.10; in the experiment on HeLa [2], 4.05; with DU-145, 4.09; in the experiment on SK-N-SH, 4.20. Moreover, the inhibition in the experiment filed under Bos taurus stood at 41%.

Consider `C=C(c1ccc(OC)cc1)c1cc(OC)c(OC)c(OC)c1-c1ccc2ccccc2c1`, for which the pIC50 was 4.82 with A549, 4.46 in the experiment with HeLa [2], 4.34 with DU-145 and 5.22 with SK-N-SH. In addition, in the experiment listed under Bos taurus, the inhibition stood at 21%.

Consider `CC(=O)O[C@H]1C(=O)[C@@]2(C)[C@H]([C@H](OC(=O)c3ccccc3)[C@]3(O)C[C@H](OC(=O)[C@H](O)[C@@H](NC(=O)c4ccccc4)c4ccccc4)C(C)=C1C3(C)C)[C@]1(OC(C)=O)CO[C@@H]1C[C@@H]2O`, for which, in the experiment on HeLa [8], the outcome was Active. Moreover, at Tubulin (Homo sapiens) [9], the inhibition entry was “Active”.

Regarding `COc1ccc(/C=C/c2cc(OC)c(OC)c(OC)c2-c2ccc(Cl)cc2)cc1`, the pIC50 was 4.52 in the experiment on A549, 4.31 with HeLa [2], 4.46 with DU-145 and 4.82 in the experiment on SK-N-SH. The inhibition in the experiment listed under Bos taurus worked out at 26%.

As to `C=C(c1ccccc1)c1cc(OC)c(OC)c(OC)c1-c1ccccc1`, the pIC50 with A549 is 4.77; in the experiment on HeLa [2], 4.38; with DU-145, 4.44; in the experiment with SK-N-SH, 4.47. In the experiment filed under Bos taurus, this compound came in with an inhibition of 40%.

For `C=C(c1ccc(Cl)cc1)c1cc(OC)c(OC)c(OC)c1-c1ccccc1`, the pIC50 in the experiment on A549 is 4.40; in the experiment on HeLa [2], 4.47; in the experiment with DU-145, 4.54; in the experiment with SK-N-SH, 4.60. In the experiment listed under Bos taurus, this compound yielded an inhibition of 51%.

`COc1ccc(/C=C/c2cc(OC)c(OC)c(OC)c2-c2ccc(OC)c(OC)c2)cc1`: the negative-log IC50 (pIC50) with A549 was 4.55; with HeLa [2], 4.35; with DU-145 it was 4.47; in the experiment on SK-N-SH, 4.38. Besides, the inhibition in the experiment listed under Bos taurus stood at 33%.

With `C=C(c1ccc(C(F)(F)F)cc1)c1cc(OC)c(OC)c(OC)c1-c1ccccc1`, the pIC50 in the experiment on A549 is 4.32; with HeLa [2] it was 4.49; in the experiment on DU-145, 4.51; in the experiment on SK-N-SH it was 4.89. This compound also yielded an inhibition in the experiment listed under Bos taurus of 49%.

In the case of `C=C(c1ccc(C)cc1)c1cc(OC)c(OC)c(OC)c1-c1ccccc1`, the pIC50 with A549 was 4.46; with HeLa [2] it was 4.55; in the experiment on DU-145 it was 4.55; in the experiment on SK-N-SH it was 4.51. In addition, the inhibition in the experiment listed under Bos taurus was determined as 32%.

`COc1ccc(/C=C/c2cc(OC)c(OC)c(OC)c2-c2ccc3ccccc3c2)cc1`: the pIC50 with A549 was 4.85; in the experiment on HeLa [2] it was 4.89; in the experiment with DU-145 it was 4.49; with SK-N-SH, 4.80. For the same compound, the inhibition in the experiment listed under Bos taurus stood at 50%.

For `C=C(c1ccc(OC)cc1)c1cc(OC)c(OC)c(OC)c1-c1ccc2c(c1)OCO2`, the outcome with HeLa [1] was Active. The negative-log IC50 (pIC50) in the experiment on A549 is 5.30; in the experiment on HeLa [2], 5.27; in [3] it was 5.07; with DU-145, 5.22; in the experiment with SK-N-SH, 5.21. For the same compound, the inhibition in the experiment listed under Bos taurus was determined as 56%. Further, the Activity with HeLa [4] is 73%. The inhibition result on Tubulin (Homo sapiens) [5] and on Tubulin (Homo sapiens) [6] was “Active” in each case.

With `C=C(c1ccc(OC)cc1)c1cc(OC)c(OC)c(OC)c1-c1ccc(F)c(F)c1`, the result with HeLa [1] was Active. Also, the pIC50 with A549 is 5.19; in the experiment on HeLa [2], 5.23; in [3] it was 4.95; in the experiment on DU-145, 5.17; in the experiment with SK-N-SH it was 5.12. In the experiment listed under Bos taurus, this compound returned an inhibition of 53%. The Activity in the experiment on HeLa [4] is 70.02%. Further, the inhibition entry at Tubulin (Homo sapiens) [5] was “Active”.

Consider `C=C(c1ccc(OC)cc1)c1cc(OC)c(OC)c(OC)c1-c1ccc(Cl)cc1`, for which the pIC50 is 4.54 in the experiment with A549, 4.52 in the experiment with HeLa [2], 4.48 with DU-145 and 4.82 in the experiment with SK-N-SH. The inhibition in the experiment listed under Bos taurus worked out at 40%.

Consider `COc1cc(/C=C/c2ccc(C)cc2)c(-c2ccccc2)c(OC)c1OC`, for which the pIC50 was 4.27 in the experiment with A549, 4.35 with HeLa [2], 4.00 with DU-145 and 4.51 with SK-N-SH. In addition, in the experiment filed under Bos taurus, the inhibition was 47%.

Take `COc1ccc(/C=C/c2cc(OC)c(OC)c(OC)c2-c2ccccc2)cc1`: the pIC50 was 4.44 in the experiment on A549, 4.59 with HeLa [2], 4.29 in the experiment with DU-145 and 4.96 with SK-N-SH. Besides, the inhibition in the experiment filed under Bos taurus is 22%.

On to `C=C(c1ccc(OC)cc1)c1cc(OC)c(OC)c(OC)c1-c1ccccc1`, for which the pIC50 is 4.66 with A549, 4.96 with HeLa [2], 5.10 in the experiment with DU-145 and 4.51 in the experiment on SK-N-SH. The compound further showed an inhibition in the experiment filed under Bos taurus of 49%.

Regarding `COc1ccc(/C=C/c2cc(OC)c(OC)c(OC)c2-c2ccc(F)c(C)c2)cc1`, the pIC50 in the experiment on A549 was 4.74; in the experiment on HeLa [2], 4.77; with DU-145, 4.64; with SK-N-SH it was 4.72. The same compound had an inhibition in the experiment filed under Bos taurus of 48%.
